# Source: PubChem
# Only some compounds are listed: those with a hit (about 4.9% of all), similar ones and a draw of the others.
# STAT3 blocker: STAT3 signaling inhibition; U3A cells, IL-6 STAT3-luciferase reporter, luminescence; host cell line lacks STAT1; inhibition, % at 5.5 µM; 190,000 compounds, 0.89% hits;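 active = inhibition above the mean inhibition across all screened compounds plus 3 SD, cut at about 44% in these data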;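 note: 0% = DMSO only wells and 100% = 100 µM nifuroxazide control wells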
# STAT1 activator: increases IFN-gamma driven STAT1 reporter signal; NIH 3T3 STAT1-luciferase reporter, luminescence; 100% = IFN-gamma alone, no compound; activation (% of control), % at 5.5 µM; 200,000 compounds, 2.6% hits;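 active = activation above the screen-wide mean activation plus 3 SD, cut at about 130% in these data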;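 note: raw ratio to IFN-gamma control signal so 100% means no change and 0% no light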
# STAT3 activator: STAT3 signaling activation. U3A cells, IL-6 STAT3-luciferase reporter, luminescence; 100% = signal with IL-6 EC80 alone. activation (% of control), % at 5.6 µM. 190,000 compounds, 0.91% hits. AID 871;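 active = activation above the screen-wide mean of compound activation plus 3 SD, cut at about 130% in these data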;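 note: 0% = background luminescence of wells with medium and substrate only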
#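 Detection: reporter luminescence signal / Assay system: STAT1-lacking human U3A cells, STAT3 luciferase reporter / Incubation: compound pre-incubation 1 h before IL-6, then 6 h stimulation at 37 °C / Control set: IL-6-only high control / Read-out: % activation relative to IL-6 control / Probe or stimulus: Interleukin-6, 33 ng/mL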
# STAT1 blocker: STAT1 signaling inhibition; NIH 3T3 STAT1-luciferase reporter, IFN-gamma, luminescence; inhibition, % at 5.5 µM; 200,000 compounds, 0.35% hits; AID 920;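 active = inhibition above a set limit, the mean inhibition across all tested compounds plus 3 SD, cut at about 34% in these data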;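 note: 0% = IFN-gamma with DMSO and 100% = IFN-gamma with 300 µM nifuroxazide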
# FLuc inh counter: counter-screen for luciferase assay inhibitors: firefly luciferase inhibition; P08659; ATPLite firefly luciferase biochemical luminescence, 10 min; 200,000 compounds, 1.5% hits; inhibition, % at 10 µM;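 active = inhibition above about 50% when tested at 10 µM, limit read from the data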
# Target sequence (P08659 whole entry, looked up): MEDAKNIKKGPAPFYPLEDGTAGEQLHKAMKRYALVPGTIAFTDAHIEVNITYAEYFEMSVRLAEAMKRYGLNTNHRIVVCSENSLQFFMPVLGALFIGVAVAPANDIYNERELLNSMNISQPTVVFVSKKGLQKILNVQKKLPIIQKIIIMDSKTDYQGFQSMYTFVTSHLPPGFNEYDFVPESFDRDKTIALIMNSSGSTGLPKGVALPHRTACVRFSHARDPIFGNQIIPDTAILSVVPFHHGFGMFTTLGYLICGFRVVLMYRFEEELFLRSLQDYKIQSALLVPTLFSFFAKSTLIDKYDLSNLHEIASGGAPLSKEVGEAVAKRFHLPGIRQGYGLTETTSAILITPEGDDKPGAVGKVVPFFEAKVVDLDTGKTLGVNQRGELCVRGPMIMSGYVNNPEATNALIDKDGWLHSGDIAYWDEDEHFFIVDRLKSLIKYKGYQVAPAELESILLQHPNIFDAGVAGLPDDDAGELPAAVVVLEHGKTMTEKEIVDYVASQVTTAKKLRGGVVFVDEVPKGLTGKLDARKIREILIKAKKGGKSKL
# FLuc act counter: affects firefly luciferase, flagging false hits in luciferase stimulation screens; P08659; ATPlite luciferase biochemical, luminescence, 10 min; 0 = ATP-free wells, 1 = DMSO control; activation factor at 10 µM; 200,000 tested, under 10 active;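 active = luciferase activation factor, scaled between plate controls, of at least 2 with compound at 10 µM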
#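 Assay system: Luciferase/luciferin detection reagent, cell-free biochemical luciferase assay / Also added: ATP substrate / Schedule: 10 min at ambient temperature / Measured by: luminescence measurement of luciferase light output / Benchmarks: low control with PBS replacing ATP, high control enzyme plus ATP without compound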
# * marks the source's active call; other numbers are inactive results; . = not tested or not shown.
SMILES,STAT3 blocker,STAT1 activator,STAT3 activator,STAT1 blocker,FLuc inh counter,FLuc act counter
CC1=NN(c2ccccc2)C(=O)/C1=C\c1c(C)[nH]n(-c2ccccc2)c1=O,-49,100,144*,-1,-4,1
CN(C)c1nc(N)nc(-c2nc3ccccc3s2)n1,-95,135*,180*,-38,32,0.7
COc1ccc(C2=NOC(C(=O)NCc3ccc(F)cc3)C2)cc1OC (stereo not drawn),-36,104,134*,-5,0,1
Cc1cc(Cl)ccc1Oc1ccccc1C(=O)CC#N,4,91,100,9,-2,1
CN(C)/C=C/C(=O)c1cnc(-c2ccccn2)s1,5,129*,96,-31,32,0.7
Cc1ccc(-n2ncc3c(N4CCN(c5ccccc5)CC4)ncnc32)c(C)c1,36,94,74,7,-4,1
Cc1nnc(SCC(=O)Nc2ccccc2NC(=O)CSc2nnc(C)s2)s1,4,98,96,3,-5,1.1
O=C(Nc1ccc(Cl)cn1)c1cccc(F)c1,18,146*,91,-51,9,0.9
COc1nc(-c2ccccc2)ccc1-c1noc(-c2cccs2)n1,-18,106,118,-7,.,.
O=C1CC(Cc2ccccc2)C(=O)N1Cc1ccco1 (stereo not drawn),6,97,101,3,87*,0.1
CC(C)CN1C(=O)c2ccc(NC(=O)c3ccco3)cc2C1=O,2,130*,100,-34,21,0.8
Cc1cccc(OCC(=O)Nc2ccc3c(c2)OCCO3)c1,14,104,89,-4,54*,0.5
O=c1nc2c(O)cccn2c2c1c(=O)[nH]c1ccccc12,24,107,82,-7,0,1
COc1ccccc1C(=O)Nc1ccc2c(c1)OCCO2,-18,140*,118,-43,50,0.5
COc1ccc(CN(Cc2cc3cccc(C)c3n3nnnc23)C(=O)N2CCOCC2)cc1,3,96,103,4,-6,1.1
Nc1ccc2nc(CCc3ccccc3)[nH]c2c1,-8,116,105,-17,14,0.9
CC(=O)OCC(=O)N1N=C(c2ccc3ccccc3c2)CC1c1ccccc1 (stereo not drawn),10,139*,96,-46,1,1
Cc1c(C(=O)Nc2nc3ccccc3[nH]2)oc2ccccc12,-58,162*,145*,-66,53*,0.5
O=C(c1c[nH]c2ccccc2c1=O)N1CCCCCC1,0,99,105,1,-1,1
Cn1ccnc1SCc1cn2ccccc2n1,3,144*,103,-48,2,1
CCOC(=O)COc1ccc(S(=O)(=O)N2CCN(c3ccccc3)CC2)cc1,-2,100,104,1,-6,1.1
O=C(c1ccccc1)n1c(=S)nc2ccccn21,.,.,.,.,94*,0.1
O=C(/C=C/c1cccs1)c1ccc(Br)cc1,6,105,99,-5,61*,0.4
Nc1c(C(=O)Nc2ccc(F)cc2)sc(=S)n1-c1ccccc1F,10,131*,101,-35,8,0.9
Nc1ccc2c(c1)C/C(=C/c1ccco1)C2=O,0,210*,101,-126,87*,0.1
SMILES,STAT3 blocker,STAT1 activator,STAT3 activator,STAT1 blocker,FLuc inh counter,FLuc act counter
CC1CC1c1ccc(/C=C(\C#N)C(=O)Nc2ccc(Cl)cc2)o1 (stereo not drawn),13,141*,88,-45,5,0.9
COc1nc(-c2ccccc2)cc(C(F)(F)F)n1,16,97,90,3,-5,1.1
CCC(C)(C)n1nnnc1C(c1cc(OC)ccc1OC)N1CCN(Cc2ccccc2)CC1 (stereo not drawn),-8,100,108,-1,-4,1
Cc1ccc(CC2CC(=O)N(Cc3ccco3)C2=O)cc1 (stereo not drawn),16,142*,89,-45,-7,1.1
S=C(Nc1ccccc1Cl)N1CCC(c2ccccc2)C1 (stereo not drawn),6,148*,100,-52,21,0.8
COC(=O)c1ccc(NC(=O)Cc2ccccc2)cc1,12,132*,93,-35,18,0.8
COc1ccc(C(=O)NC(C(=O)NCCc2ccc3c(c2)OCCO3)C(C)C)cc1 (stereo not drawn),2,101,102,-2,-3,1
CCCc1nnc(NC(=O)c2ccncc2)s1,1,104,105,-4,0,1
O=C1c2ccccc2-c2nnc(-c3ccc(O)cc3)cc21,72*,56,40,48*,90*,0.1
CCCC(=O)N1CCN(c2ccc(NC(=O)c3ccc([N+](=O)[O-])o3)cc2Cl)CC1,4,124,101,-28,-4,1
CCOc1ccc(NC(=O)c2cccnc2Cl)c([N+](=O)[O-])c1,6,113,96,-15,-7,1.1
O=C(NNC1=NS(=O)(=O)c2ccccc21)c1ccc(Cl)cc1,11,95,92,3,84*,0.2
COc1ccc(C(=O)/C=C/Nc2ccc([N+](=O)[O-])cc2)cc1,9,132*,95,-36,6,0.9
Cc1ccc(NC(=O)c2ccc(OCC3CCCO3)cc2)cc1 (stereo not drawn),-10,136*,106,-35,53*,0.5
CN(CC1CCCO1)S(=O)(=O)c1ccc(C(=O)Nc2nc3cc4c(cc3s2)OCO4)cc1 (stereo not drawn),82*,94,37,7,.,.
COc1cc(/C=C(/C(=O)c2cccs2)c2nc3ccccc3[nH]2)ccc1O,-41,96,136*,5,35,0.6
N=c1c2c(n(Cc3ccc(F)cc3)c3c1CCC3)CCCC2,25,91,82,9,-6,1.1
O/N=C/c1cn(-c2ccccc2)nc1-c1ccc2c(c1)OCCO2,0,104,102,-5,-4,1
Cc1nc2ccccc2nc(=O)c1NNc1ccccc1,16,129*,89,-32,8,0.9
O=C(Nc1ccc2c(c1)OCO2)c1noc2c1CCCCC2,34,142*,74,-46,57*,0.4
O=C(Nc1nc(-c2ccccc2)cs1)c1cccnc1,25,103,80,-6,0,1
CCOC(=O)Nc1sc2c(c1C#N)CCC(C)C2 (stereo not drawn),0,132*,105,-36,2,1
Cc1ccc2c(CC(=O)N3CCc4ccccc43)coc2c1,-4,138*,113,-42,34,0.7
CC(=O)Nc1ccc(NC(=O)CN(c2cc(Cl)ccc2Cl)S(C)(=O)=O)cc1,-5,97,110,3,2,1
O=C(O)c1cccc(NC(=O)c2ccc3c(c2)C(=O)N(CC2CCCO2)C3=O)c1 (stereo not drawn),30,66,75,37*,51*,0.5
Cc1ccc(NC(=O)COC(=O)CSC(=S)N2CCOCC2)cc1,-5,105,111,-6,1,1
COc1cccc(CNC(=O)CSc2ccc(-c3cccs3)nn2)c1,15,96,94,4,-5,1.1
c1ccc(CCc2nc(-c3ccccc3)no2)cc1,12,134*,93,-37,2,1
